According to ChEMBL document CHEMBL4814031, “In pursuit of a selective hepatocellular carcinoma therapeutic agent: Novel thalidomide derivatives with antiproliferative, antimigratory and STAT3 inhibitory properties” (Eur J Med Chem, 2021):
The source made the active and inactive calls. The calls are words filed in the database; no cut-off is given here.

Assays:
[1] = test system: BMOL-T; test: Inhibition of Akt phosphorylation in mouse BMOL-T cells assessed as change in phosphorylated Akt level at 10 uM incubated for 6 hrs by immunofluorescent assay relative to control; assay type: cell-based; parameters: scale not given: the % may be the effect or the level left
In short: (§1)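 BMOL cells in supplemented Williams' E medium were treated 6 h with compound or 0.1% DMSO vehicle. Fixed in 4% PFA, permeabilised with 0.1% Triton X-100, blocked, then incubated 18 h with anti-phospho-p65, -Akt or -STAT3, then secondary antibody 1 h and Hoechst. High-content imaging of per-cell intensity and nuclear:whole-cell ratio. Mean of two experiments, SD.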

[2] = Selectivity for antiproliferative activity against mouse BMOL-T cells over mouse BMOL-NT cells at 26 uM measured every 4 hrs for 3 days by IncuCyte zoom live cell analysis; settings: time 3 day
[3] = Antimigratory activity against mouse BMOL-T cells assessed as inhibition of cell migration at 10 uM incubated for 16 hrs by scratch wound healing assay relative to control; assay type: functional
In short: (§2)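 Wound healing in BMOL-T cells plated at 20,000/well in supplemented Williams' E medium and grown 24 h. Wounds made with a Woundmaker, then medium replaced with fresh medium holding compound or 0.1% DMSO vehicle. Live-cell imaging every 2 h over 24 h, read as average wound width (µm). n = 3, SEM.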

[4] = Selectivity for antiproliferative activity against mouse BMOL-T cells over mouse BMOL-NT cells at 10 uM measured every 4 hrs for 3 days by IncuCyte zoom live cell analysis; settings: time 3 day
[5] = Inhibition of Akt phosphorylation in mouse BMOL-NT cells assessed as change in phosphorylated Akt level at 10 uM incubated for 6 hrs by immunofluorescent assay relative to control; assay type: cell-based; parameters: scale not given: the % may be the effect or the level left; in short: as §1
[6] = Inhibition of Akt phosphorylation in mouse BMOL-NT cells assessed as change in nuclear phosphorylated Akt level at 10 uM incubated for 6 hrs by immunofluorescent assay relative to control; assay type: subcellular, Nucleus; parameters: scale not given: the % may be the effect or the level left; in short: as §1
[7] = molecular target: Signal transducer and activator of transcription 3 (Mus musculus) (UniProt P42227); test: Inhibition of STAT3 phosphorylation in mouse BMOL-T cells assessed as change in phosphorylated STAT3 level at 10 uM incubated for 6 hrs by immunofluorescence assay relative to control; assay type: cell-based; parameters: scale not given: the % may be the effect or the level left; in short: as §1
Chain of Signal transducer and activator of transcription 3 (Mus musculus) (P42227 whole entry): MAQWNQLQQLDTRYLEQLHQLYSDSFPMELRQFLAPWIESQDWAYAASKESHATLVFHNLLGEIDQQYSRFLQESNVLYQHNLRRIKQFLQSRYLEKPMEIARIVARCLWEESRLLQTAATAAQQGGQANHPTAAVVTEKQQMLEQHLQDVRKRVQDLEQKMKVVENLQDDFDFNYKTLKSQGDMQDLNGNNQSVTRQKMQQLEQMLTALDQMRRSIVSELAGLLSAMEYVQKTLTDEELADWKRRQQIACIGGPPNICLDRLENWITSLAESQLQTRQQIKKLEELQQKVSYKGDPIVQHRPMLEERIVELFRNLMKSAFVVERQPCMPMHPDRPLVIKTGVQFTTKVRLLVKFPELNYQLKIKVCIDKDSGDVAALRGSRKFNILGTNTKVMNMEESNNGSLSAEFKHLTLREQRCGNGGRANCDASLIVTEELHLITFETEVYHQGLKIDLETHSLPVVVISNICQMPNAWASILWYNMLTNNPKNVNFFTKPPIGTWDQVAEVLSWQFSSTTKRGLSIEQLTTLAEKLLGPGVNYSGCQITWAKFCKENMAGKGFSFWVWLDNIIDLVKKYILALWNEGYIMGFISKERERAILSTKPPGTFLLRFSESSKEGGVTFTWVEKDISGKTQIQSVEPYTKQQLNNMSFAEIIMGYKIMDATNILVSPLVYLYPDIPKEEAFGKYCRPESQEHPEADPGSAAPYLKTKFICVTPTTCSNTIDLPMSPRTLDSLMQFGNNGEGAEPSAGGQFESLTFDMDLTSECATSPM

[8] = molecular target: Signal transducer and activator of transcription 3 (Mus musculus) (UniProt P42227); test: Inhibition of STAT3 phosphorylation in mouse BMOL-T cells assessed as change in nuclear phosphorylated STAT3 level at 10 uM incubated for 6 hrs by immunofluorescence assay relative to control; assay type: subcellular; parameters: scale not given: the % may be the effect or the level left; settings: Nucleus; in short: as §1
[9] = molecular target: T1, Signal transducer and activator of transcription 3 (Mus musculus, UniProt P42227); test: Inhibition of STAT3 phosphorylation in mouse BMOL-NT cells assessed as change in phosphorylated STAT3 level at 10 uM incubated for 6 hrs by immunofluorescence assay relative to control; assay type: cell-based; parameters: scale not given: the % may be the effect or the level left; in short: as §1
T1 sequence (P42227 whole entry): as above

[10] = molecular target: Transcription factor p65 (Mus musculus) (UniProt Q04207); test: Inhibition of NFkB p65 phosphorylation in mouse BMOL-T cells assessed as change in phosphorylated p65 level at 10 uM incubated for 6 hrs by immunofluorescent assay relative to control; assay type: cell-based; parameters: scale not given: the % may be the effect or the level left; in short: as §1
Chain of Transcription factor p65 (Mus musculus) (Q04207 whole entry): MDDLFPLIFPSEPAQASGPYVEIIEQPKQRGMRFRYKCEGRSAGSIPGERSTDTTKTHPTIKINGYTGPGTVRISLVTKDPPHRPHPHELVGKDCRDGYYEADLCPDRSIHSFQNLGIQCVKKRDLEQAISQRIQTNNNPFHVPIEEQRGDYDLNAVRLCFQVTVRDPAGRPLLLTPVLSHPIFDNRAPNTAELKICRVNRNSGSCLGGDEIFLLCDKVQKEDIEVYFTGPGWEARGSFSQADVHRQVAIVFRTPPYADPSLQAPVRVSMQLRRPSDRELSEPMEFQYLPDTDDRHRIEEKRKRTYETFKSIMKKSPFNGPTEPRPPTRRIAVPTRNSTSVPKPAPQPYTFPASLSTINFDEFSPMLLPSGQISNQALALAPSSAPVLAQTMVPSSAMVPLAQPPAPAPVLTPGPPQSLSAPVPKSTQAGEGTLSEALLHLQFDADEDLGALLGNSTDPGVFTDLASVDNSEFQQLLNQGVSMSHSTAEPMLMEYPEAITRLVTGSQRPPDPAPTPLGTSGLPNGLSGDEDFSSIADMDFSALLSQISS

[11] = test system: BMOL-T; test: Effect on STAT3 expression in mouse BMOL-T cells at 10 uM by AlphaLISA assay; assay type: functional, cell-based
In short: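 AlphaLISA in BMOL-T cells treated at 10 µM with 0.1% DMSO vehicle as control. Read as normalised fluorescence for total STAT3, or as the ratio of total STAT3 to p-STAT3. n ≥ 3, SEM. Significance by ANOVA with Dunnett's test.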

[12] = Antiproliferative activity against mouse BMOL-NT cells assessed as cell growth inhibition at 14 to 26 uM measured every 4 hrs for 3 days by IncuCyte zoom live cell analysis; assay type: cell-based; settings: 72 h, dose 14-26 µM, time 3 day
[13] = Antiproliferative activity against mouse BMOL-NT cells assessed as cell growth inhibition at >10 uM measured every 4 hrs for 3 days by IncuCyte zoom live cell analysis; assay type: cell-based; settings: 72 h, time 3 day
[14] = test system: BMOL-T; test: Antimigratory activity against mouse BMOL-T cells assessed as inhibition of cell migration at 10 uM incubated for 24 hrs by scratch wound healing assay; assay type: functional, cell-based; in short: as §2
[15] = test system: BMOL-T; test: (§3) Antiproliferative activity against mouse BMOL-T cells assessed as minimum concentration required for cell growth inhibition measured every 4 hrs for 3 days by IncuCyte zoom live cell analysis; assay type: functional; settings: time 3.0 day
In short: (§4)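 Dose series for BMOL-T proliferation: cells plated at 1000/well, compound added from 2× solutions (final 0.1% DMSO), imaged every 4 h for 3 days. Doubling time from the log-phase linear part of a log confluence vs time curve, expressed as % change over vehicle. n = 3, SEM.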

[16] = as §3; assay type: functional; settings: time 3 day; in short: as §4
[17] = molecular target: T1, Signal transducer and activator of transcription 3; test: Inhibition of STAT3 phosphorylation in mouse BMOL-NT cells assessed as change in nuclear phosphorylated STAT3 level at 10 uM incubated for 6 hrs by immunofluorescence assay relative to control; assay type: subcellular, Nucleus; parameters: scale not given: the % may be the effect or the level left; in short: as §1
[18] = molecular target: T2, Transcription factor p65 (Mus musculus, UniProt Q04207); test: Inhibition of NFkB p65 phosphorylation in mouse BMOL-NT cells assessed as change in phosphorylated p65 level at 10 uM incubated for 6 hrs by immunofluorescent assay relative to control; assay type: cell-based; parameters: scale not given: the % may be the effect or the level left; in short: as §1
T2 sequence (Q04207 whole entry): as above

[19] = molecular target: Transcription factor p65 (Mus musculus) (UniProt Q04207); test: Inhibition of NFkB p65 nuclear translocation in mouse BMOL-T cells assessed as change in nuclear p65 level at 10 uM incubated for 6 hrs by immunofluorescent assay relative to control; assay type: subcellular; parameters: scale not given: the % may be the effect or the level left; settings: Nucleus; in short: as §1
[20] = molecular target: T2, Transcription factor p65; test: Inhibition of NFkB p65 nuclear translocation in mouse BMOL-NT cells assessed as change in nuclear p65 level at 10 uM incubated for 6 hrs by immunofluorescent assay relative to control; assay type: subcellular, Nucleus; parameters: scale not given: the % may be the effect or the level left; in short: as §1
[21] = Antiproliferative activity against mouse BMOL-T cells assessed as cell growth inhibition at 10 uM measured every 4 hrs for 3 days by IncuCyte zoom live cell analysis relative to control; assay type: functional; settings: 72 h, time 3 day
[22] = test system: BMOL-T; test: Inhibition of Akt phosphorylation in mouse BMOL-T cells assessed as change in nuclear phosphorylated Akt level at 10 uM incubated for 6 hrs by immunofluorescent assay relative to control; assay type: subcellular; parameters: scale not given: the % may be the effect or the level left; settings: Nucleus; in short: as §1

With `CC(C)(C)c1ccc(Sc2cccc3c2C(=O)N(C2CCC(=O)NC2=O)C3=O)cc1` (configuration not stated) the Activity [1] was -3%, the Selectivity ratio [2] was 9 and the inhibition at 10 µM [3] was 80%. For the same compound, the Selectivity ratio [4] was 9, the Activity [5] was 0% and the Activity [6] was -25%. It also gave an Activity [7] of -22%, an Activity [8] of -16% and an Activity [9] of -5%. For the same compound, the Activity [10] was -13%, the Activity [11] was “inactive” and the Activity [12] was “Toxic”. The Activity [13] was “Toxic”, the Activity [14] was “Active” and the Activity [15] was “Dose-Dependent Effect”. The MAC [16] was <6 µM, the Activity [17] was -8% and the Activity [18] was 0%. The Activity [19] was -23%, the Activity [20] was 11% and the inhibition at 10 µM [21] was 36%. The Activity [22] was -19%.
